Measurements published in ChEMBL document CHEMBL1681779, “Design, synthesis and docking study of 5-amino substituted indeno[1,2-c]isoquinolines as novel topoisomerase I inhibitors” (Bioorg Med Chem, 2011).
The source made the active and inactive calls. The calls are words filed in the database; no cut-off is given here.

Columns and labels:
[1] = system: Col2; assay: Cytotoxicity against human Col2 cells by sulforhodamine B assay
[2] = system: HL-60; assay: Cytotoxicity against human HL60 cells by MTT assay; assay type: functional, cell-based
[3] = system: SNU-638; assay: Cytotoxicity against human SNU638 cells by sulforhodamine B assay
[4] = system: HT-1080; assay: Cytotoxicity against human HT1080 cells by sulforhodamine B assay
[5] = molecular target: T1, DNA topoisomerase 1 (Homo sapiens) (UniProt P11387); assay: Inhibition of DNA topoisomerase 1-mediated supercoiled DNA relaxation at 0.1 mg/mL by agarose gel electrophoresis
T1 sequence (whole entry): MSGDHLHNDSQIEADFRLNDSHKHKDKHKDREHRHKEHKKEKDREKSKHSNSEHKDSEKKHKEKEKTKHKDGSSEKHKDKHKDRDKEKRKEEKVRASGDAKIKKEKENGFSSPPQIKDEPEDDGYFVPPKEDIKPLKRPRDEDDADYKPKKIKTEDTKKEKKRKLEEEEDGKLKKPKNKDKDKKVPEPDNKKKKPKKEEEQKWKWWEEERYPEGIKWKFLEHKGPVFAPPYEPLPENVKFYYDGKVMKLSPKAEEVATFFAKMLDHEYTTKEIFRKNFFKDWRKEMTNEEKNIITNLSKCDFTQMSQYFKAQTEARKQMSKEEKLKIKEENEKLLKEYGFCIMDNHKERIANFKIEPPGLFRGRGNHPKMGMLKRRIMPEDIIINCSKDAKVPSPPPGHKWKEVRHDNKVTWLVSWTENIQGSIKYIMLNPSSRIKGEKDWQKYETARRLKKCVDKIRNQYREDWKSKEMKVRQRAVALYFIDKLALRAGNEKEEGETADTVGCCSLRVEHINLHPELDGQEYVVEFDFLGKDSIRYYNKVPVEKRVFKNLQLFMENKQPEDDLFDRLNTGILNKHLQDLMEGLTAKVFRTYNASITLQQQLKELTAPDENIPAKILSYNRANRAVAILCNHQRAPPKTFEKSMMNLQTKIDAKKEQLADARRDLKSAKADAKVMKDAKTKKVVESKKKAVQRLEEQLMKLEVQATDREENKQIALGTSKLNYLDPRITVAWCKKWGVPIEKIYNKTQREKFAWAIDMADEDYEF
Procedure, shortened: (§1)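 Relaxation assay with 500 ng supercoiled pBR322 DNA as substrate and 1 unit topo I. Reactions were run with or without compound, with camptothecin as reference, for 30 min at 37 °C.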

[6] = system: A549; assay: Cytotoxicity against human A549 cells by sulforhodamine B assay
[7] = molecular target: T1, DNA topoisomerase 1 (Homo sapiens); assay: Inhibition of DNA topoisomerase 1 relative to 0.1 uM camptothecin
Procedure, shortened: as §1

[8] = system: SK-MEL-2; assay: Cytotoxicity against human SK-MEL-2 cells at 0.001 mg/ml; assay type: functional, cell-based

inhibition [5] | inhibition [7] | SMILES | IC50 [1] [µM] | IC50 [2] [µM] | IC50 [3] [µM] | IC50 [4] [µM] | IC50 [6] [µM] | Activity [8]
Active |  | CN1CCCN(c2nc3c(c4ccccc24)Cc2ccccc2-3)CC1 | 2.13 | 3.33 | 8.24 | 0.25 | 5.46 | 
Active |  | c1ccc2c(c1)Cc1c-2nc(N2CCOCC2)c2ccccc12 | 4.42 | 8.65 | 2.58 | 1.24 | 5.69 | 
 | Active | NCCNc1nc2c(c3ccccc13)C(=O)c1ccccc1-2 | 1.43 | 10.4 | 1.68 | 9.6 | 0.85 | 
Active |  | CCN1CCN(c2nc3c(c4ccccc24)Cc2ccccc2-3)CC1 | 7.74 | 9.98 | 3.25 | 19 | 8.19 | 
Active |  | CCCCNc1nc2c(c3ccccc13)Cc1ccccc1-2 | 75.2 | 19.6 | 22.2 | 4.39 | 27.7 | 
Active | Active | O=C1c2ccccc2-c2nc(N3CCNCC3)c3ccccc3c21 | 7.99 | 4.68 | 8.25 | 2.01 | 8.52 | 

The remaining lines, values behind:

SMILES | inhibition [5] | inhibition [7] | IC50 [1] [µM] | IC50 [2] [µM] | IC50 [3] [µM] | IC50 [4] [µM] | IC50 [6] [µM] | Activity [8]
CC(=O)OC1c2ccccc2-c2nc(N3CCOCC3)c3ccccc3c21 (stereo unspecified) |  |  | 7.87 | 15.9 | 6.99 | 58.3 | 8.3 | 
CN1CCN(c2nc3c(c4ccccc24)C(O)c2ccccc2-3)CC1 (stereo unspecified) |  |  | 28.3 | 13.4 | 9.01 | 4.87 | 18.1 | 
OC1c2ccccc2-c2nc(N3CCOCC3)c3ccccc3c21 (stereo unspecified) |  |  | > 100 | 99.2 | > 100 | > 100 | 93.3 | 
CN1CCN(c2nc3c(c4ccccc24)C(C)(O)c2ccccc2-3)CC1 (stereo unspecified) |  |  | 58 | 79.9 | 58.2 | 22.2 | 92.5 | 
CN1CCN(c2nc3c(c4ccccc24)C(=O)c2ccccc2-3)CC1 | Active | Active | 7.77 | 6.35 | 7.98 | 5.36 | 8.19 | 
O=C1c2ccccc2-c2nc(N3CCOCC3)c3ccccc3c21 |  |  | 96.9 | > 100 | > 100 | 69.2 | > 100 | 
CCN1CCN(c2nc3c(c4ccccc24)C(O)c2ccccc2-3)CC1 (stereo unspecified) |  |  | 19.2 | 29.4 | 18.9 | 8.66 | 20.9 | 
CCN1CCN(c2nc3c(c4ccccc24)C(=O)c2ccccc2-3)CC1 | Active | Active | 6.45 | 4.21 | 5.85 | 1.23 | 7.1 | 
CN1CCCN(c2nc3c(c4ccccc24)C(=O)c2ccccc2-3)CC1 | Active | Active | 0.27 | 1.28 | 1.36 | 0.54 | 1.05 | 
CCCCNc1nc2c(c3ccccc13)C(=O)c1ccccc1-2 |  |  | > 100 | > 100 | > 100 | 48.2 | > 100 | 
CC1c2ccccc2-c2c1c1ccccc1c(=O)n2C (stereo unspecified) |  |  |  |  |  |  |  | Active
CCCCCCC1(O)c2ccccc2-c2nc(N3CCN(C)CC3)c3ccccc3c21 (stereo unspecified) |  | Active | 6.24 | 8.55 | 12.4 | 2.57 | 7.21 | 
CN1CCN(c2nc3c(c4ccccc24)Cc2ccccc2-3)CC1 | Active |  | 10.1 | 5.87 | 19.8 | 3.85 | 11.4 | 
